Assay results: ChEMBL document CHEMBL4513216, “Probing the Open Global Health Chemical Diversity Library for Multistage-Active Starting Points for Next-Generation Antimalarials” (ACS Infect Dis, 2020)

Experiment: Toxicity liver stage against HepG2, at 10uM
Assay type: cell-based
Design: test concentration 10 uM, cell line HepG2-A16-CD81EGFP
Settings: human, HepG2-A16-CD81EGFP cells; read-out: INHIBITION
In short: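 Uninfected HepG2-A16-CD81EGFP cells, 3 × 10^3 per well, 1536-well, plated on prespotted compound at 10 μM final, parasite-free screening media added to match infected plates; puromycin 10 μM positive, DMSO 0.5% negative; run in parallel with 48 h PbLuc assay at 37 °C, 5% CO2; viability by CellTiter-Glo luminescence, normalized to controls.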

Going from COc1ccc(S(=O)(=O)N2CCOC(Cn3ccnc3)C2)cc1 (stereo not drawn) to COc1ccccc1CCNS(=O)(=O)N1CCOCC1, the cytotoxicity at 10 µM falls from 7.25% to 2.52%.

Going from CC(C)[C@H](NC(=O)NC1CCS(=O)(=O)C1)C(=O)NCc1ccc(Cl)cc1 (stereo partly drawn) to Cc1c(COC(C)C)cccc1NC(=O)N1CC[C@H](O)C1, the cytotoxicity at 10 µM falls from 3.09% to -11%.

Going from CCOC(=O)c1sc(NC(=O)c2cc(=O)c(OC)c[nH]2)nc1C to Cc1nc(C)c(C(=O)NCCNC(=O)Cc2ccccc2)s1, the cytotoxicity at 10 µM rises from -57.1% to -7.89%.

Compared with COC1CCN(c2ccc(NC(=O)Cn3cccn3)cc2)CC1, Cc1nc(CC(=O)N2CCN(c3ccc(N(C)C)cc3)CC2)cs1 is lower in cytotoxicity at 10 µM: 2.04% for the first, 0.236% for the second.

Going from CS(=O)(=O)N1CC2(CCN(c3nccs3)CC2)c2ccccc21 to Nc1nc2c(c(=O)[nH]1)CCN(C(=O)c1ccccc1N1CCCC1)C2, the cytotoxicity at 10 µM rises from 0.933% to 1.79%.

Compared with C1CCN(Cc2nnn3c2CN(CC2CC2)CCC3)C1, C1CN(CC2CCOCC2)Cc2c(COCC3CC3)nnn2C1 is higher in cytotoxicity at 10 µM: -139% for the first, -130% for the second.

First: O=C([C@H]1COC[C@H]2CN(c3ccncn3)C[C@H]21)N1CCCC1
Second: c1nc(N2CCOCC2)sc1-c1cncn1CCCN1CCCCC1
The cytotoxicity at 10 µM of the first is lower: -140% for the first, 0.682% for the second.

Going from CCn1nc2ccc(S(=O)(=O)N3CCSCC3)cn2c1=O to Cc1ccc(CS(=O)(=O)N2CC[C@H]3[C@H]2CCN3C)cc1, the cytotoxicity at 10 µM falls from 2.4% to -11.6%.

First: CC(=O)c1c(O)ccnc1C(F)(F)F
Second: O=C(OC1CCC1)c1ncccc1OCC(F)(F)F
The cytotoxicity at 10 µM of the first is higher: 2.34% for the first, -12.6% for the second.

Compared with Cc1cc2ccccc2n1CC(=O)NCC(=O)N1CCOCC1, COCCn1c(C(=O)NC(C(N)=O)C(C)C)cc2ccccc21 (stereo not drawn) is higher in cytotoxicity at 10 µM: -7.7% for the first, 9.73% for the second.

Compared with O=C(Cc1ccsc1)N1CCC[C@@H]1Cn1c(=O)oc2ccccc21, CC(=O)Nc1nc(C(=O)N2CCCC2c2ccccc2C)cs1 (stereo not drawn) is lower in cytotoxicity at 10 µM: 4.53% for the first, -2.27% for the second.

Compared with O=C(c1ccc(=O)[nH]n1)N1CCNCC1c1ccccc1 (stereo not drawn), CN1CC(c2ccccc2)CC12CCN(C(=O)c1cncc(Cl)c1)CC2 (stereo not drawn) is lower in cytotoxicity at 10 µM: -2.44% for the first, -12.6% for the second.

First: CCn1nnnc1-c1cccc(NC(N)=O)c1
Second: CCCc1cc(C(=O)NCCCn2nnc3ccccc32)no1
The cytotoxicity at 10 µM of the first is higher: 8.92% for the first, -12.5% for the second.

Going from CSCC(=O)NC1(c2cccc(Cl)c2)CC1 to CCn1cc(CNC2CC(=O)N(CCc3cccc(Cl)c3)C2)cn1 (stereo not drawn), the cytotoxicity at 10 µM falls from -1.54% to -8.54%.

Compared with CC(C)c1ncc2c(n1)CN(CC1CCCCO1)CC2 (stereo not drawn), Cc1n[nH]c(C2CN(Cc3csc(C4CCCCC4)n3)CCO2)n1 (stereo not drawn) is higher in cytotoxicity at 10 µM: 8.86% for the first, 23.8% for the second.

First: Cc1ccc(OCCN(C)C2CCOC2=O)cc1 (stereo not drawn)
Second: Cc1ccc(OCC(C)NC(=O)CN(C)c2ccc(C#N)cn2)cc1 (stereo not drawn)
The cytotoxicity at 10 µM of the first is lower: -146% for the first, -6.05% for the second.

Going from Cn1cc(CC(=O)N2CCCC(c3cc(C(F)(F)F)[nH]n3)C2)cn1 (stereo not drawn) to Cc1nc[nH]c1CN1C[C@H]2CC[C@@H](C1)N(C(=O)CCc1cccnc1)C2, the cytotoxicity at 10 µM falls from -7.11% to -14.2%.

Compared with CNC(=O)c1sc(C(NC(=O)c2ccccc2)C2CC2)nc1C (stereo not drawn), Cc1cc(NCCS(C)(=O)=O)nc2ccccc12 is lower in cytotoxicity at 10 µM: 2.31% for the first, 0.748% for the second.

Compared with CCOC(=O)N(C)C1CCN(Cc2cnc3ccccn23)CC1, CC(=O)N(Cc1ncc(C)o1)C1CCN(CCOc2ccccc2)C1 (stereo not drawn) is lower in cytotoxicity at 10 µM: 18.1% for the first, 7.02% for the second.

First: CCn1cnnc1CNC(=O)NCC(C)(CC)N1CCOCC1 (stereo not drawn)
Second: CCn1nc(CC(C)C)cc1C(=O)N1CCOCC(O)C1 (stereo not drawn)
The cytotoxicity at 10 µM of the first is higher: -10.3% for the first, -14.3% for the second.

Going from COCc1ccccc1C(=O)NCC(c1c(F)cccc1F)N(C)C (stereo not drawn) to COC(=O)c1ccccc1C(=O)N(CCN(C)C)Cc1sccc1C, the cytotoxicity at 10 µM falls from -9.75% to -129%.

Going from COCCOCCNC(=O)N1CCN(c2ccccc2C#N)CC1 to Cc1ccccc1N1CCN(C(=O)CCc2nncn2C)C(C)C1 (stereo not drawn), the cytotoxicity at 10 µM falls from 6.39% to 3.34%.

First: Cc1csc(CCNC(=O)C2CCOC2)n1 (stereo not drawn)
Second: Cc1nc(CCNC(=O)NC2CCCN(c3ncccn3)C2)cs1 (stereo not drawn)
The cytotoxicity at 10 µM of the first is higher: -6.17% for the first, -129% for the second.

Compared with CC(O)CN1CCN(C(=O)c2cccn2Cc2cccnc2)CC1 (stereo not drawn), Cc1nn(CC(=O)N2CCN(Cc3cccnc3)CC2)c(C)c1Cl is higher in cytotoxicity at 10 µM: -9.15% for the first, 0.612% for the second.

Going from CCn1cc(NC(=O)C2CCN(Cc3nc(C)c(C)o3)CC2)cn1 to CCc1cnc(C)nc1NCCN1CCC(O)CC1, the cytotoxicity at 10 µM falls from 5.3% to 1.78%.

First: CN(C)C(CNC(=O)NCc1cc[nH]n1)c1ccco1 (stereo not drawn)
Second: COCCNC(=O)NCc1cccc(-n2ccnc2)c1
The cytotoxicity at 10 µM of the first is lower: -5.47% for the first, 16.1% for the second.

Going from COc1cccc(S(=O)(=O)CCN2CCN(CCO)CC2)c1 to O=S(=O)(Cc1ccccc1CN1CC[C@H](CO)[C@H](O)C1)c1ccccc1, the cytotoxicity at 10 µM falls from 0.878% to -18.2%.

Compared with CN(CC(N)=O)C(=O)c1cc(Cl)c(Cl)n1C, COCCCNC(=O)CN(C)C(=O)c1ccc(OC)cc1O is lower in cytotoxicity at 10 µM: 8.56% for the first, -10.7% for the second.

Going from CC(Oc1ccccc1C(F)(F)F)C(=O)NCCNC(=O)C1CC1 (stereo not drawn) to CCN(C(=O)NCCc1cccc(F)c1F)C(C)CS(C)(=O)=O (stereo not drawn), the cytotoxicity at 10 µM rises from 6.91% to 11.9%.

First: CCn1ccnc1CN1CCN(CCCS(C)(=O)=O)CC1C (stereo not drawn)
Second: CCn1ccnc1CN1CCC(=O)N(CC2CC2)C(C(C)C)C1 (stereo not drawn)
The cytotoxicity at 10 µM of the first is lower: -194% for the first, -10.3% for the second.

Going from Cc1cc(NCC(=O)N(C)CC(F)(F)F)c(C(N)=O)cc1F to COc1cc(C(=O)N(C)C)ccc1NC(=O)c1ccsc1, the cytotoxicity at 10 µM rises from -2.91% to -2.53%.

First: NC(=O)NCC1CCCCN1C(=O)c1ccc(Br)s1 (stereo not drawn)
Second: CC(=O)c1ccc(C(=O)N2CCC(c3cc(O)nc(C)n3)CC2)s1
The cytotoxicity at 10 µM of the first is lower: -0.147% for the first, 1.3% for the second.

Going from O=C(Nc1cccn(Cc2ccc(F)cc2)c1=O)c1csnn1 to CN(Cc1cccc(C#N)c1)C(=O)C1CC(c2cccc(F)c2)=NO1 (stereo not drawn), the cytotoxicity at 10 µM rises from 1.51% to 1.85%.

Going from Cc1cccc(I)c1C(=O)NCc1ncc[nH]1 to CNCc1nc(-c2ccc3c(c2)OCO3)c[nH]1, the cytotoxicity at 10 µM rises from 0.392% to 3.44%.

Compared with CC(CCNC(=O)N1CCC1)N(C)C(=O)OC(C)(C)C (stereo not drawn), CCc1nnsc1C(=O)NCCC1CCCN(C(C)C)C1 (stereo not drawn) is higher in cytotoxicity at 10 µM: -5.61% for the first, 4.95% for the second.

Going from O=C1C(Sc2nc(=O)ccn2C2CC2)CCN1c1ccccc1F (stereo not drawn) to C[C@@H]1CN(C(=O)c2cc(Cn3ccc4ccccc43)[nH]n2)C[C@H](C)O1, the cytotoxicity at 10 µM falls from 1.73% to -12.2%.

First: OCC(CO)Nc1ccc2c(Cl)ccc(Cl)c2n1
Second: N#CC1(NC(=O)c2ccc(-c3nc(C4CC4)n[nH]3)cc2)CC1
The cytotoxicity at 10 µM of the first is higher: -3.04% for the first, -10.7% for the second.

First: CC(C)=CCN1CCN(C(=O)C2CCS(=O)(=O)C2)CC1 (stereo not drawn)
Second: CC1CCN(C(=O)c2cccc(CN3CCOCC3)c2)CC1
The cytotoxicity at 10 µM of the first is lower: -90.5% for the first, 8.07% for the second.

Going from CCOCCCC(=O)Nc1cccnc1-n1ccnc1C to CC(C)c1nccn1CCCNC(=O)c1ccc(-c2cn[nH]c2)nc1, the cytotoxicity at 10 µM falls from 9.21% to -5.84%.

First: OC(COCc1cccs1)Cn1cc(-n2cccc2)cn1 (stereo not drawn)
Second: O=C(NC[C@H]1OC[C@@H]2CN(Cc3ccco3)CC[C@@H]21)c1cccnc1
The cytotoxicity at 10 µM of the first is higher: 0.12% for the first, -141% for the second.

First: CC(C)c1nc(C2CCCN2c2ncc(C(N)=O)cc2Cl)no1 (stereo not drawn)
Second: Cc1nc(-c2ccco2)ccc1C(=O)N1CCc2nnc(N)cc2C1
The cytotoxicity at 10 µM of the first is higher: 13.4% for the first, -7.09% for the second.

Going from Cc1ncc(COc2cccc3c2NC(=O)CO3)s1 to Cc1cccc(-n2c(C)cc(=O)[nH]c2=O)c1C, the cytotoxicity at 10 µM rises from -3.13% to -2%.

First: CC(C)(C#N)c1ccccc1CN(CCO)Cc1ccsc1
Second: COCc1cccc(NS(=O)(=O)c2cc(C(=O)O)cs2)c1
The cytotoxicity at 10 µM of the first is higher: 20% for the first, -4.69% for the second.

First: NCC1(c2cccc(C(F)(F)F)c2)CCOCC1
Second: N#Cc1cccc(N2CCCC3(C2)CN(c2ncc(F)cn2)CCO3)n1 (stereo not drawn)
The cytotoxicity at 10 µM of the first is lower: -11.1% for the first, 22.3% for the second.

Going from O=C(Nc1nncs1)NC1CCc2ccccc21 (stereo not drawn) to Cc1nn(-c2ccccc2)c(C)c1CNC1CCc2ncnn2C1 (stereo not drawn), the cytotoxicity at 10 µM rises from -10% to 2.87%.

Compared with O=C(c1ccc(-n2cnnc2)nc1)N1CCCC(O)(CO)CC1 (stereo not drawn), Cc1[nH]ccc1C(=O)N1CCC(c2nnc(Cn3ccnc3)n2C)CC1 is lower in cytotoxicity at 10 µM: -0.274% for the first, -9.61% for the second.

Going from CN1CC2(CCCN(CCOCc3ccccc3)C2)OC1=O (stereo not drawn) to c1ccc(CCc2noc(CN3CCC(N4CCSCC4)CC3)n2)cc1, the cytotoxicity at 10 µM rises from -10.4% to -8.01%.

Going from CC(C)CN1CCCn2nc(CNC(=O)CN3CCOC3=O)cc2C1 to CSc1cccc(CN2CCn3nc(CNC(C)=O)cc3C2)c1, the cytotoxicity at 10 µM falls from 0.541% to -1.03%.

Going from CN(Cc1ccoc1)C(=O)CN1C(=O)OC(C)(C)C1=O to CSc1ccc(CN(C)C(=O)c2cc3c([nH]c2=O)CCCC3=O)cc1, the cytotoxicity at 10 µM rises from -128% to -1.25%.

First: O=c1[nH]c(-c2ccccn2)nc2c1CCN(S(=O)(=O)N1CCCC1)C2
Second: CN1CCCCc2c1nc1c(c2N)CCC1
The cytotoxicity at 10 µM of the first is higher: 8.85% for the first, 8.45% for the second.

Going from CN(C)c1nc(NCc2cccnc2N)ncc1F to CC(C(=O)NCCOc1ccc2c(c1)OCO2)n1cncn1 (stereo not drawn), the cytotoxicity at 10 µM falls from -2.11% to -4.33%.

Compared with O=C(NCCC1CN(C2CCCC2)CCO1)c1c[nH]c(=O)[nH]c1=O (stereo not drawn), COCCN(C)CCN1CC2(CCN(C3CCCOC3)CC2)OC1=O (stereo not drawn) is lower in cytotoxicity at 10 µM: 0.0436% for the first, -11% for the second.

First: c1cncc(-n2cnnc2CC2CCNCC2)c1
Second: CN(Cc1cccnc1)C[C@@H]1OC[C@H]2CN(Cc3ccco3)CC[C@H]21
The cytotoxicity at 10 µM of the first is higher: -20.1% for the first, -147% for the second.

Compared with CCCc1cncnc1N1CCC(NCCc2nc(O)cc(O)n2)CC1, c1ccc(OCC2CC2)c(CNC2CCc3ncnn3C2)c1 (stereo not drawn) is lower in cytotoxicity at 10 µM: 5.99% for the first, -6.72% for the second.

First: Cc1ccc(C(C)N(C)Cc2nc3c(cnn3C)c(=O)[nH]2)c(C)c1 (stereo not drawn)
Second: Cc1nc(C)n(CC2CN(Cc3nccs3)Cc3nccn3C2)n1 (stereo not drawn)
The cytotoxicity at 10 µM of the first is higher: -12.4% for the first, -140% for the second.

Compared with CC(C)(C)c1noc(CN2CCN(C(=O)c3cccs3)CC2)n1, Cc1cc(C)n(CC2CN(Cc3nnsc3Cl)CCO2)n1 (stereo not drawn) is higher in cytotoxicity at 10 µM: -5.82% for the first, 1.46% for the second.

In the case of O=c1ccc2c(n1CCN1CCCC1)CCN(Cc1ccoc1)CC2, the cytotoxicity at 10 µM is reported as -8.97%.
